{"data": "Results from different studies", "target": "SNF-related serine/threonine-protein kinase (SNRK, Homo sapiens, UniProt Q9NRH2)", "Residues used in one study (Q9NRH2 1-765)": "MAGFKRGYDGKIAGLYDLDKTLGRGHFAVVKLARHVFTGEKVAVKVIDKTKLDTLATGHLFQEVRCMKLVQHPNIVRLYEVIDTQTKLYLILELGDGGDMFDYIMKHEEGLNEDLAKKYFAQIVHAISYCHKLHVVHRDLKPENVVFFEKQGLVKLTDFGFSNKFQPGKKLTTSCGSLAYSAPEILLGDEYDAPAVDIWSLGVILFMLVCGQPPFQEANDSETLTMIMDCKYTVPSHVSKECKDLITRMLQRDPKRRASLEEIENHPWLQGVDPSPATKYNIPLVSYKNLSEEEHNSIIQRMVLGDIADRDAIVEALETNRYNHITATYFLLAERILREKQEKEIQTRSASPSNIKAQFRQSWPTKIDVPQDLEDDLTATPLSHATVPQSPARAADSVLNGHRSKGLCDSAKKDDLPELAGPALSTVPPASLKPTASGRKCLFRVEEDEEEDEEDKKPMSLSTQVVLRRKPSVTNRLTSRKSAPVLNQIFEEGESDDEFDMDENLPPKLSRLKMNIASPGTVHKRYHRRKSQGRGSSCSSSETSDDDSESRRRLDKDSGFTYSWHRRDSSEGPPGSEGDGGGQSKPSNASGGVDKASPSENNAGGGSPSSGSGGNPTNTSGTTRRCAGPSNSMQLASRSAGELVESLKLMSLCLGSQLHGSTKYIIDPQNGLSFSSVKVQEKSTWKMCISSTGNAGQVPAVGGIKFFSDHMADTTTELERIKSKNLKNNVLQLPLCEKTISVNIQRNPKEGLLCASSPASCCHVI", "note": "Compare with care: the assays were run in different laboratories."}
{"SMILES": "CN(c1ccnc(CNc2nc(Nc3ccc4c(c3)CC(=O)N4)ncc2C(F)(F)F)n1)S(C)(=O)=O", "observed": "cell-free assay", "technique": "competition with immobilised ligand", "tested at": "1 µM", "remaining binding": "85%"}
{"SMILES": "COc1cnc(Nc2cccc(S(N)(=O)=O)c2)nc1N1CCN(c2ccccc2)CC1", "observed": "binding", "technique": "competition with immobilised ligand", "tested at": "1 µM", "remaining binding": "88%"}
{"SMILES": "Cc1cnn2ncc(-c3ccnc(N(C)C)n3)c2c1", "observed": "binding", "tested at": "1 µM", "remaining binding": "79%"}
{"SMILES": "COc1cc(-c2cn(C3CCc4c(F)cccc4N(CC(F)(F)F)C3=O)nn2)ccc1-n1cnc(C)c1 (stereo not shown)", "observed": "cell-free assay", "technique": "competition with immobilised ligand", "tested at": "1 µM", "remaining binding": "100%"}
{"SMILES": "N[C@@H]1CCN(c2nccc(-c3cnn4ncccc34)n2)C1", "observed": "binding", "tested at": "1 µM", "remaining binding": "100%"}
{"SMILES": "COc1ncc2cc3ccccc3nc2c1C#N", "observed": "cell-free assay", "technique": "competition with immobilised ligand", "tested at": "5 µM", "remaining binding": "100%"}
{"SMILES": "c1cnn2ncc(-c3ccnc(N4CCC45COC5)n3)c2c1", "observed": "binding", "tested at": "1 µM", "remaining binding": "67%"}
{"SMILES": "COc1ccc2c(c1)O[C@H](c1ccc(OC)c(OC)c1)C[C@@H]2NC(=O)C1(c2ccc3c(c2)OC(F)(F)O3)CC1", "observed": "cell-free assay", "technique": "competition with immobilised ligand", "tested at": "1 µM", "remaining binding": "92%"}
{"SMILES": "c1cncc(-c2cccc(Nc3nccc(NC4CCCCC4)n3)c2)c1", "observed": "binding", "technique": "competition with immobilised ligand", "tested at": "10 µM", "remaining binding": "69%"}
{"SMILES": "C[C@H]1CCN(c2nccc(-c3cnn4ncccc34)n2)C1", "observed": "binding", "tested at": "1 µM", "remaining binding": "81%"}
{"SMILES": "O=C(NCCCN1CCOCC1)c1ccc(Nc2ncc(Cl)c(-c3ccc(Cl)s3)n2)cc1", "observed": "binding", "technique": "competition with immobilised ligand", "tested at": "1 µM", "remaining binding": "100%"}
{"SMILES": "CS(=O)(=O)N1CCCC(NC(=O)[C@H](CCC2CCCCC2)NC(=O)c2ccc(CNc3ncnc4c3nnn4-c3ccccc3)cc2)C1 (stereo partly shown)", "observed": "cell-free assay", "technique": "competition with immobilised ligand", "tested at": "0.1 µM", "remaining binding": "81%"}
{"SMILES": "COc1ccnn2ncc(-c3ccnc(N(C)C)n3)c12", "observed": "binding", "tested at": "1 µM", "remaining binding": "93%"}
{"SMILES": "C=CC(=O)N1CCC(C(=O)NCC(=O)N2CCN(c3nc(-c4cnc(N)nc4C(F)F)nc(N4CCOCC4)n3)CC2)CC1", "observed": "binding", "technique": "competition with immobilised ligand", "tested at": "1 µM", "remaining binding": "99%"}
{"SMILES": "O=C(NCCCN1CCOCC1)c1ccc(Nc2nccc(-c3cc4ccccc4s3)n2)cc1", "observed": "binding", "technique": "competition with immobilised ligand", "tested at": "1 µM", "remaining binding": "99%"}
{"SMILES": "CN(CCCC(F)(F)F)c1nccc(-c2cnn3ncccc23)n1", "observed": "binding", "tested at": "1 µM", "remaining binding": "100%"}
{"SMILES": "C[C@@H](c1ccc(-n2cnc3c(N)ncnc32)cc1)N1CCc2nn(C)c(Cc3ccccc3)c2C1=O", "observed": "binding", "technique": "competition with immobilised ligand", "tested at": "0.1 µM", "remaining binding": "98%"}
{"SMILES": "C[C@H](c1ccnc(Nc2nc3ccc(-c4cc(N(C)C)ncn4)cc3[nH]2)c1)N1CCN(C(=O)CC(F)(F)F)CC1", "observed": "cell-free assay", "technique": "competition with immobilised ligand", "tested at": "0.1 µM", "remaining binding": "100%"}
{"SMILES": "O=C(c1ccc(Nc2ncc(Cl)c(-c3cc4ccccc4s3)n2)cc1)N1CCC(N2CCCC2)CC1", "observed": "binding", "technique": "competition with immobilised ligand", "tested at": "1 µM", "remaining binding": "87%"}
{"SMILES": "O=C(NCC1CCOCC1)c1n[nH]cc1NC(=O)c1c(F)cccc1F", "observed": "binding", "technique": "competition with immobilised ligand", "tested at": "1 µM", "remaining binding": "84%"}
{"SMILES": "O=c1nc(-c2ccccn2)sc2ccccc12", "observed": "binding", "technique": "competition with immobilised ligand", "tested at": "1 µM", "remaining binding": "100%"}
{"SMILES": "CCN1CCN(Cc2ccc(C(=O)Nc3ccc(C)c(Oc4ccc5c(c4)CC(=O)N5)c3)cc2C(F)(F)F)CC1", "observed": "binding", "technique": "competition with immobilised ligand", "tested at": "1 µM", "remaining binding": "98%"}
